These results are taken from article PMC7341950 (Nature chemistry, 2019).

Peptide text beside a SMILES is read from it. * marks the point of attachment. Cbz = O=C(OCc1ccccc1)*

This test has as its system HeLa cells. The experiment in a line: Radiolabel pulse-chase of cellular protein breakdown. The note with it: 35S-Met/35S-Cys label, 4 hr chase. It is filed as cell-based, human. The procedure, abridged: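 Cellular proteins were metabolically labeled with ³⁵S-Met and ³⁵S-Cys, then chased in unlabeled ("cold") medium. During the chase, cells were left untreated or given DMSO, test compound, or the proteasome inhibitor MG132 as a reference. Compounds were tested at more than one concentration to follow degradation across doses. Bars show mean values.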

Take `CC(C)C[C@@H](C=O)NC(=O)[C@H](CC(C)C)NC(=O)[C@H](CC(C)C)NC(=O)OCc1ccccc1` [MG132] (Cbz-Leu-Leu-Leu-aldehyde): the cellular protein breakdown entry is recorded as “inhibit”.
